Measurements: ChEMBL document CHEMBL2177069, “Novel peptidomimetic compounds containing redox active chalcogens and quinones as potential anticancer agents” (Eur J Med Chem, 2012)
Active and inactive are the calls of the source. The rule behind the calls is not given here.

Legend:
[1] = system: HUVEC; assay: Cytotoxicity against human HUVEC cells after 24 hrs by MTT assay; format: cell-based
Summary of the method: (§1)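 MTT assay. Cells were seeded at 50,000 cells/mL in medium with 10% fetal calf serum and grown for two days at 37 °C, 10% CO2. Serial dilutions of compound were then added for 24 h. MTT was added (final 0.5 mg/mL) for 2 h, and the formazan was pelleted, washed, dissolved in isopropanol with 0.4% HCl and read at 590 nm. IC50 is the concentration giving 50% of untreated-control absorbance, taken from dose-response curves; mean of two parallel experiments.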

[2] = Cytotoxicity against human PHF cells after 24 hrs by MTT assay; format: cell-based; summary of the method: as §1
[3] = system: A-431; assay: Cytotoxicity against human A431 cells after 24 hrs by MTT assay; format: functional, cell-based; details: A-431, 24 h; summary of the method: as §1
[4] = system: A498; assay: Cytotoxicity against human A498 cells after 24 hrs by MTT assay; format: functional, cell-based; details: A498, 24 h; summary of the method: as §1
[5] = system: MCF7; assay: Cytotoxicity against human MCF7 cells after 24 hrs by MTT assay; format: functional, cell-based; details: MCF7, 24 h; summary of the method: as §1
[6] = system: Saccharomyces cerevisiae; assay: Growth inhibition of POS5-deficient Saccharomyces cerevisiae YPL188W mutant at 20 ug/disc after 24 to 48 hrs by agar diffusion assay; format: functional; details: read-out: DIZ
Summary of the method: (§2)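 S. cerevisiae deletion mutants or wild type grown on YPD, seeded into liquid agar medium at an optical density of 0.1. 6 mm paper discs soaked with methanolic compound solution were placed on the plates and incubated at 30 °C. Growth was checked after 1 and 2 days, and the inhibition zone diameter was recorded in mm.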

[7] = system: Saccharomyces cerevisiae; assay: Growth inhibition of PST2-deficient Saccharomyces cerevisiae YDR032C mutant at 20 ug/disc 24 to 48 hrs by agar diffusion assay; format: functional; details: read-out: DIZ; summary of the method: as §2
[8] = system: Saccharomyces cerevisiae; assay: Growth inhibition of GTT2-deficient Saccharomyces cerevisiae YLL060C mutant at 20 ug/disc after 24 to 48 hrs by agar diffusion assay; format: functional; details: read-out: DIZ; summary of the method: as §2
[9] = system: Saccharomyces cerevisiae; assay: Growth inhibition of SOD2-deficient Saccharomyces cerevisiae YHR008C mutant at 20 ug/disc 24 to 48 hrs by agar diffusion assay; format: functional; details: read-out: DIZ; summary of the method: as §2
[10] = system: Saccharomyces cerevisiae; assay: Growth inhibition of UFD2-deficient Saccharomyces cerevisiae YDL190C mutant at 20 ug/disc after 24 to 48 hrs by agar diffusion assay; format: functional; details: read-out: DIZ; summary of the method: as §2
[11] = system: Saccharomyces cerevisiae; assay: Growth inhibition of GSH2-deficient Saccharomyces cerevisiae YOL049W mutant at 20 ug/disc after 24 to 48 hrs by agar diffusion assay; format: functional; details: read-out: DIZ; summary of the method: as §2
[12] = system: Saccharomyces cerevisiae; assay: Growth inhibition of COX17-deficient Saccharomyces cerevisiae YLL009C mutant at 20 ug/disc after 24 to 48 hrs by agar diffusion assay; format: functional; details: read-out: DIZ; summary of the method: as §2
[13] = system: Saccharomyces cerevisiae; assay: Growth inhibition of wild type Saccharomyces cerevisiae BY4741 at 20 ug/disc after 24 to 48 hrs by agar diffusion assay; format: functional; details: read-out: DIZ; summary of the method: as §2
[14] = system: Saccharomyces cerevisiae; assay: Growth inhibition of RCK1-deficient Saccharomyces cerevisiae YGL158W mutant at 20 ug/disc after 24 to 48 hrs by agar diffusion assay; format: functional; details: read-out: DIZ; summary of the method: as §2
[15] = system: Saccharomyces cerevisiae; assay: Growth inhibition of SOD1-deficient Saccharomyces cerevisiae YJR104C mutant at 20 ug/disc after 24 to 48 hrs by agar diffusion assay; format: functional; details: read-out: DIZ; summary of the method: as §2
[16] = system: Saccharomyces cerevisiae; assay: Growth inhibition of WSC4-deficient Saccharomyces cerevisiae YHL028W mutant at 20 ug/disc 24 to 48 hrs by agar diffusion assay; format: functional; details: read-out: DIZ; summary of the method: as §2
[17] = system: HUVEC; assay: Induction of oxidative stress in human HUVEC cells assessed as increase in superoxide free radical production after 1 hr by DHE-based by fluorescence spectrophotometric analysis; format: cell-based
Summary of the method: (§3)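 Cells were seeded at 10^5 per well and given graded compound concentrations for 1 h. They were then loaded with DHE or DCF probe for 30 min in the dark. Fluorescence was read immediately: DHE ex 540/em 600 nm; DCF ex 485/em 528 nm. Results were expressed as arbitrary units per 10^5 cells.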

[18] = system: A-431; assay: Induction of oxidative stress in human A431 cells assessed as increase in hydrogen peroxide free radical production after 1 hr by DCF-based fluorescence spectrophotometric analysis; format: functional, cell-based; summary of the method: as §3
[19] = system: HUVEC; assay: Induction of oxidative stress in human HUVEC cells assessed as increase in hydrogen peroxide free radical production after 1 hr by DCF-based fluorescence spectrophotometric analysis; format: cell-based; summary of the method: as §3
[20] = system: MCF7; assay: Induction of Cell cycle arrest in human MCF7 cells assessed as G2/M phase cells at IC50 concentration after 24 hrs by PI-staining based flow cytometric analysis (reference value: 13%); format: functional
Summary of the method: (§4)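 MCF-7 cells (10^6) were treated for 24 h, with methanol as the vehicle control. Cells were fixed in cold 70% methanol at 4 °C for one day, washed with PBS, and permeabilized with 0.1% saponin in PBS. They were stained with propidium iodide plus RNase for 30 min. DNA content was read by flow cytometry, giving percentages of cells per cell-cycle phase.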

[21] = system: MCF7; assay: Induction of Cell cycle arrest in human MCF7 cells assessed as S phase cells at IC50 concentration after 24 hrs by PI-staining based flow cytometric analysis (reference value: 19%); format: functional; summary of the method: as §4
[22] = system: MCF7; assay: Induction of oxidative stress in human MCF7 cells assessed as decrease in GSH level at 5 uM after 1 hr by DTNB assay relative to control; format: functional; design: scale not given: the % may be the effect or the level left
Summary of the method: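 MCF-7 cells (10^6) were treated for 1 h at 37 °C, trypsinized, and washed twice with cold PBS. GSH was extracted with chilled 5% metaphosphoric acid at 4 °C for 2 h, then the lysate was centrifuged. Supernatant was mixed with 0.2 M sodium phosphate pH 8.0 and 0.04 mM DTNB for 10 min at room temperature. Absorbance was read at 412 nm against a reagent blank, and GSH was quantified from a standard curve.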

[23] = system: MCF7; assay: Induction of Cell cycle arrest in human MCF7 cells assessed as G0/1 phase cells at IC50 concentration after 24 hrs by PI-staining based flow cytometric analysis (reference value: 68%); format: functional; summary of the method: as §4
[24] = system: A-431; assay: Induction of oxidative stress in human A431 cells assessed as increase in superoxide free radical production after 1 hr by DHE-based by fluorescence spectrophotometric analysis; format: functional, cell-based; summary of the method: as §3

| Structure (SMILES) | IC50 [1] | IC50 [2] | IC50 [3] | IC50 [4] | IC50 [5] | zone of inhibition at 20 µg/disc [6] | zone of inhibition at 20 µg/disc [7] | zone of inhibition at 20 µg/disc [8] | zone of inhibition at 20 µg/disc [9] | zone of inhibition at 20 µg/disc [10] | zone of inhibition at 20 µg/disc [11] | zone of inhibition at 20 µg/disc [12] | zone of inhibition at 20 µg/disc [13] | zone of inhibition at 20 µg/disc [14] | zone of inhibition at 20 µg/disc [15] | zone of inhibition at 20 µg/disc [16] | Activity [17] | Activity [19] | further results |
| --- | --- | --- | --- | --- | --- | --- | --- | --- | --- | --- | --- | --- | --- | --- | --- | --- | --- | --- | --- |
| CC(C)(C)NC(=O)COC(=O)c1ccc(-c2c3nc(c(-c4ccccc4)c4ccc([nH]4)c(-c4ccccc4)c4nc(c(-c5ccccc5)c5ccc2[nH]5)C=C4)C=C3)cc1 | > 100 µM | > 100 µM | > 100 µM | > 100 µM | > 100 µM |  |  |  |  |  |  |  |  |  |  |  |  |  |  |
| CC1=C([Se]CC(OC(=O)c2ccc(-c3c4nc(c(-c5ccccc5)c5ccc([nH]5)c(-c5ccccc5)c5nc(c(-c6ccccc6)c6ccc3[nH]6)C=C5)C=C4)cc2)C(=O)NC(C)(C)C)C(=O)c2ccccc2C1=O (centres undefined) | > 100 µM | > 100 µM | > 100 µM | > 100 µM | > 100 µM |  |  |  |  |  |  |  |  |  |  |  |  |  |  |
| CC1=C(SCCC(=O)OC(C[Se]c2ccccc2)C(=O)NCCCCCC(=O)OCc2ccccc2)C(=O)c2ccccc2C1=O (centres undefined) | 23 µM | 50 µM | > 100 µM | > 100 µM | 10 µM | 0 mm | 12 mm | 0 mm | 13 mm | 0 mm | 0 mm | 0 mm | 0 mm | 0 mm | 18 mm | 12 mm |  |  |  |
| CC1=C(SCCC(=O)OC(CC[Se]c2ccccc2)C(=O)NCCCCCC(=O)OCc2ccccc2)C(=O)c2ccccc2C1=O (centres undefined) | 17 µM | 21 µM | > 100 µM | > 100 µM | 19 µM | 0 mm | 11 mm | 17 mm | 12 mm | 0 mm | 0 mm | 0 mm | 0 mm | 0 mm | 13 mm | 11 mm | Non-toxic | Non-toxic | Activity [18]: Active |
| CC1=C([Se]CC(OC(=O)[C@@H](CSSC(C)(C)C)NC(=O)OC(C)(C)C)C(=O)NC(C)(C)C)C(=O)c2ccccc2C1=O (some centres undefined) | 2 µM | 4 µM | 2 µM | 5 µM | 3 µM | 11 mm | 11 mm | 20 mm | 18 mm | 0 mm | 14 mm | 14 mm | 0 mm | 14 mm | 21 mm | 20 mm | Non-toxic | Non-toxic | Activity [20]: 1.6%; Activity [18]: Active; Activity [21]: 3.9%; Activity [22]: 46%; Activity [23]: 95% |
| CC(C)(C)NC(=O)C(C[Se]c1ccccc1)OC(=O)c1ccc(-c2c3nc(c(-c4ccccc4)c4ccc([nH]4)c(-c4ccccc4)c4nc(c(-c5ccccc5)c5ccc2[nH]5)C=C4)C=C3)cc1 (centres undefined) | > 100 µM | > 100 µM | > 100 µM | > 100 µM | > 100 µM |  |  |  |  |  |  |  |  |  |  |  |  |  |  |
| CC1=C(SCCC(=O)OC(C[Se]C2=C(C)C(=O)c3ccccc3C2=O)C(=O)NC(C)(C)C)C(=O)c2ccccc2C1=O (centres undefined) | 1 µM |  | 1 µM | 3 µM | 3 µM |  |  |  |  |  |  |  |  |  |  |  |  |  |  |
| CC1=C([Se]CC(OC(=O)CNC(=O)OC(C)(C)C)C(=O)NCCCCCC(=O)OCc2ccccc2)C(=O)c2ccccc2C1=O (centres undefined) | 36 µM | 6 µM | 5 µM | 7 µM | 4 µM | 0 mm | 11 mm | 18 mm | 25 mm | 0 mm | 0 mm | 0 mm | 0 mm | 0 mm | 20 mm | 14 mm |  |  | Activity [22]: 76% |
| CC1=C(SCCC(=O)OC(C[Se]c2ccccc2)C(=O)NC(C)(C)C)C(=O)c2ccccc2C1=O (centres undefined) | 34 µM | 26 µM | 7 µM | > 100 µM | 14 µM | 9 mm | 12 mm | 12 mm | 12 mm | 0 mm | 9 mm | 0 mm | 0 mm | 9 mm | 15 mm | 11 mm |  |  |  |
| CC1=C(SCCC(=O)OC(CC[Se]c2ccccc2)C(=O)NC(C)(C)C)C(=O)c2ccccc2C1=O (centres undefined) | 13 µM | 11 µM | > 100 µM | > 100 µM | 26 µM | 0 mm | 12 mm | 0 mm | 0 mm | 10 mm | 0 mm | 10 mm | 0 mm | 0 mm | 10 mm | 11 mm | Non-toxic | Non-toxic | Activity [24]: Active |
